Assay outcomes: PubChem BioAssay, The Scripps Research Institute Molecular Screening Center
M5 ag – human M5 muscarinic receptor agonists, primary screen, CHO-K1 cells, Fluo-8 calcium fluorescence; Muscarinic acetylcholine receptor M5 (Homo sapiens), P08912; CHO-K1 hM5 cells; 0% DMSO wells, 100% maximal acetylcholine response; activation, % at 3 µM; 360,000 compounds, 0.19% hits; AID 624037, 2012;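 active = activation above the run's mean over test compounds plus 3 SD, cut at about 23% in these data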;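 note: signal is peak over basal fluorescence ratio across the kinetic read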
M4 PAM – human M4 muscarinic receptor positive allosteric modulators, primary screen, CHO-K1 cells, Fluo-8 calcium fluorescence; Muscarinic acetylcholine receptor M4 (Homo sapiens), P08173; CHO-K1 hM4/Gqi5, ACh EC20; 0% = ACh EC20, 100% = maximal ACh; activation, % at 3 µM; 360,000 compounds, 0.4% hits;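 active = activation above its plate's cutoff, the mean activation of sample wells plus 3 SD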
Target sequence (P08173 whole entry, looked up): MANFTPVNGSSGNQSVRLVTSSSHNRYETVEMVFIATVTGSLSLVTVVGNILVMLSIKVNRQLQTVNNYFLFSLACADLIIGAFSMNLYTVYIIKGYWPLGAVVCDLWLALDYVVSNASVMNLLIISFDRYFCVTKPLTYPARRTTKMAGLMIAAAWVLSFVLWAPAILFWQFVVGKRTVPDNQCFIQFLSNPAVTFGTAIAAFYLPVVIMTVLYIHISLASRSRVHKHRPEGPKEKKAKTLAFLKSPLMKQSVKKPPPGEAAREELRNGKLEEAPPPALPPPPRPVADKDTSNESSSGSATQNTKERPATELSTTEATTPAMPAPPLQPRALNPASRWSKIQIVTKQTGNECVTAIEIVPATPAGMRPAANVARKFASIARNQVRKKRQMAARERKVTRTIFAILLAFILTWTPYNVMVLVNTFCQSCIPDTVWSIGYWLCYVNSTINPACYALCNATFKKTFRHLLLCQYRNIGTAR
CHRM4 antagonist – human M4 muscarinic receptor antagonists, primary screen, CHO cells, Fluo-8 calcium fluorescence. 360,000 compounds, 0.73% hits. CHO-hM4 cells, ACh EC80. Muscarinic acetylcholine receptor M4 (Homo sapiens), P08173. inhibition, % at 3 µM;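 active = inhibition above its plate's cutoff, the mean inhibition of sample wells plus 3 SD, cut at about 27% in these data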;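 note: 0% = acetylcholine EC80 with DMSO and 100% = DMSO without agonist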
CHRM4 agonist – human M4 muscarinic receptor agonists, primary screen, CHO-K1 cells, Fluo-8 calcium fluorescence; Muscarinic acetylcholine receptor M4 (Homo sapiens), P08173; CHO-K1 hM4/Gqi5; vehicle 0%, full acetylcholine response 100%; activation, % at 3 µM; 360,000 compounds, 0.14% hits; AID 624127, 2012;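 active = activation above the run mean over all test wells plus 3 SD, cut at about 32% in these data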;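 note: peak over basal fluorescence ratio per well then scaled between controls; 0% = DMSO wells and 100% = acetylcholine at EC100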
M5 PAM – human M5 muscarinic receptor positive allosteric modulators, primary screen, CHO-K1 cells, Fluo-8 calcium fluorescence | CHO-K1 hM5, ACh EC20 PAM; 0% = ACh EC20, 100% = ACh EC100 | 360,000 compounds, 0.3% hits | Muscarinic acetylcholine receptor M5 (Homo sapiens), P08912 | activation, % at 3 µM;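 active = activation above the run cutoff, the mean activation of all test compounds plus 3 SD, cut at about 18% in these data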
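System: CHO-K1 hM5 cells. Reagent: acetylcholine, EC20 level. Compound dosing: single dose, 3 µM nominal final test concentration. Timing: Post-acetylcholine fluorescence recording 140 s. Detection: Fluo-8 calcium fluorescence. Read-out: % activation, ACh-normalized. Benchmarks: ACh EC20 and EC100 wells. Repeats: singlicate, one well per test compound.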
CHRM5 antagonist – human M5 muscarinic receptor antagonists, primary screen, CHO cells, Fluo-8 calcium fluorescence; inhibition, % at 3 µM; Muscarinic acetylcholine receptor M5 (Homo sapiens), P08912; 360,000 compounds, 0.59% hits; CHO-hM5 cells, ACh EC80;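 active = inhibition above a per-plate cutoff, the mean of that plate's test compounds plus 3 SD, cut at about 27% in these data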;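 note: 0% = acetylcholine EC80 with DMSO and 100% = DMSO without agonist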
Numbers without * were called inactive. Sampled rows, rich in hits. Any-hit rate of the full collection: about 1.9%.

SMILES	M5 ag	M4 PAM	CHRM4 antagonist	CHRM4 agonist	M5 PAM	CHRM5 antagonist
O=S(=O)(c1ccc(F)cc1)N1CC2CCCN2c2ccc(C(F)(F)F)cc21 (stereo not drawn)	-4.4	-17.1	38.6*	-3.0	-4.6	-4.8
O=S1(=O)CC(O)C(Nc2ccccc2)C1 (stereo not drawn)	-6.5	26.0*	-4.4	0.2	41.6*	-7.9
O=S(=O)(Nc1nc2ccccc2[nH]1)c1ccccc1	-6.9	-20.1	18.9	-0.1	-17.8	7.8
CCn1c(SCC(=O)N(C)CC(=O)Nc2ccc(F)c(F)c2F)nnc1-c1ccco1	1.7	6.7	-7.4	2.5	7.6	1.5
O=C(Nc1ccccc1)Nc1ccc(F)c([N+](=O)[O-])c1	6.3	-9.6	9.3	13.4	-14.2	27.0*
CN(C)S(=O)(=O)c1ccc(-c2csc(N/N=C/c3ccc(O)cc3)n2)cc1	-1.4	-24.9	28.8*	19.0	-13.7	23.5
Brc1ccc(CNc2ccc3ncccc3c2)cc1	-13.5	-12.3	25.4	7.5	-24.0	31.7*
Cc1ccc(-c2csc(NC(=O)c3cc([N+](=O)[O-])ccc3N3CCOCC3)n2)cc1	-2.7	2.9	0.8	0.2	-0.2	8.2
CCC1CCCCN1C(=O)c1ccc2c(c1)C(=O)N(c1ccc(C)cc1)C2=O (stereo not drawn)	-0.9	3.6	-2.5	2.2	4.1	-3.7
CCCCS/C(=C(/C#N)C(N)=O)c1cc2c([nH]1)CCCC2	-6.9	-29.1	34.3*	-1.9	-16.2	7.0
CON(C)C(=O)CC(CN(Cc1ccccc1)C(=O)OC(C)(C)C)c1ccc(Cl)cc1 (stereo not drawn)	-3.9	-4.2	-5.8	1.1	-3.6	-7.7
CCC(C)Sc1cccc(-c2nc3cnccn3c2NC2CCCCC2)c1 (stereo not drawn)	3.8	-10.9	26.4*	-2.1	4.2	7.3
Cc1nc(C)c(C(=O)N2CCCC(C(=O)c3ccc4ccccc4c3)C2)s1 (stereo not drawn)	1.1	-7.2	-4.9	9.3	-4.0	10.6
Cc1ccc(NC(=O)c2ccc3c(=O)n4c(nc3c2)CCC4)cc1S(=O)(=O)N(C)C	1.5	-0.1	5.6	6.7	3.5	6.0
O=C1/C(=C/c2ccc(N3CCCC3)cc2)NC(=S)N1C1CC1	69.4*	-26.7	35.5*	46.1*	-18.0	53.9*
Cc1ccc(C(=O)NCC(=O)OCC(=O)c2ccc(Br)s2)cc1	-3.6	-3.6	3.9	-0.5	-2.4	-5.1
CCCCN(C(=O)C1CCCC1)c1c(N)n(CC(C)C)c(=O)[nH]c1=O	4.2	27.3*	-19.8	1.1	6.0	-10.1
Cn1c(N)c(N2CCCCC2)c(=O)n(CC(=O)Nc2ccc(Cl)c(Cl)c2)c1=O	5.7	24.4	2.8	-0.3	19.0*	-4.3
CC(C)NC(=O)c1ccc2sc([C@@H]3O[C@H](CO)[C@H](O)[C@H](O)[C@H]3O)nc2c1	0.4	0.5	-8.9	0.4	3.7	-9.6
S=C(NCc1ccc(Cl)cc1)Nc1ccc(Cl)cc1Cl	-0.5	-10.9	9.4	8.7	-17.4	15.4
C[N+](C)(CCOc1ccccc1)Cc1ccccc1	-1.6	-4.2	7.5	0.2	-4.8	6.6
COc1cc(-c2nc3ccccn3c2/N=C/c2ccccc2)ccc1O	51.2*	-1.7	6.8	0.5	-12.2	2.7
CCN(CC)c1ccc(C(=O)NNC(=O)C2CCN(c3ncnc4sc(C)c(C)c34)CC2)cc1	3.2	3.2	-12.4	4.4	-9.5	-1.0
O=C1c2ccccc2S(=O)(=O)c2cc(C(=O)N(c3ccccn3)c3ccccn3)ccc21	67.0*	2.3	-10.0	77.2*	-18.7	-2.1
CCCCNc1c(-c2ccc(OC)c(Sc3ccc(OC)cc3)c2)nc2cnccn12	-2.0	-2.7	16.4	13.3	-13.8	18.6
SMILES	M5 ag	M4 PAM	CHRM4 antagonist	CHRM4 agonist	M5 PAM	CHRM5 antagonist
NC(=O)c1ccsc1NC(=O)COC(=O)/C=C/c1ccccc1[N+](=O)[O-]	4.7	-8.5	31.3*	22.8	-40.2	20.2
CCSc1nc(-c2ccco2)ccc1C#N	-5.7	7.7	-15.1	0.6	46.0*	-2.5
C[C@H](CO)N1C[C@H](C)[C@@H](CN(C)C(=O)Nc2ccc3c(c2)OCO3)Oc2c(NC(=O)Nc3ccc4c(c3)OCO4)cccc2C1=O	2.2	-6.7	26.9*	21.4	-24.5	22.7
Cc1c(N2C(=O)/C(=C/c3ccc(N(C)C)cc3)N(C)C2=S)c(=O)n(-c2ccccc2)n1C	33.6*	-1.0	3.0	4.1	-17.8	19.5
CCN(CC(=O)NC1CCS(=O)(=O)C1)C(=O)c1ccc(OC)c([N+](=O)[O-])c1 (stereo not drawn)	2.2	0.4	9.2	0.5	-1.9	12.1
COc1ccc(S(=O)(=O)N2CCCCCC2)cc1C(=O)NCc1ccco1	0.3	-2.3	-8.6	3.0	-3.3	8.7
O=C(CCc1c[nH]c2ccccc12)N1CCN(S(=O)(=O)c2ccc([N+](=O)[O-])cc2)CC1	-1.2	-5.6	-13.2	5.4	-7.1	2.2
Cc1c(C(=O)N2CCC(C(N)=O)CC2)oc2ccc(Br)cc12	-3.1	5.7	-6.0	1.6	7.6	-15.2
CC(C)OCCCN(C)C1CCN(S(=O)(=O)c2ccc(-c3cc(C(F)(F)F)no3)s2)CC1	-6.8	-21.1	53.3*	7.1	-8.9	9.3
COc1ccc(-c2cn(CCC(=O)NCc3ccc(C)cc3)c(CCN)n2)cc1	-3.0	0.2	9.5	0.3	-6.9	23.7
CC(=O)Nc1ccc2c(c1)C(=Nc1cccc(C)c1)c1ccccc1-2	-1.7	15.9*	-12.9	1.7	-6.6	21.5
CCn1c(C)nc2cc(S(N)(=O)=O)ccc21	-0.2	-1.3	-5.3	1.1	-2.2	-8.7
CCCCCCCCn1ccc(=N)cc1	-13.2	-3.4	-11.7	0.3	19.9*	-25.6
CCn1c(CNC(=O)COc2ccc(C(C)C)cc2)nnc1SCC(=O)Nc1ccccc1C(C)C	3.9	-12.8	2.2	9.1	-9.3	27.6*
CN1CCN(c2ccc(-c3ccnn3C(=O)Nc3cccc(C(F)(F)F)c3)cc2)CC1	5.8	-3.0	9.2	11.2	-13.9	28.0*
CCOC(=O)c1ccc(N2C(=O)CC(Nc3ccc(O)cc3)C2=O)cc1 (stereo not drawn)	3.3	-3.5	-9.9	0.3	-1.0	-1.8
CC(C)NS(=O)(=O)c1cccc2nsnc12	-0.2	27.4*	11.4	2.3	-0.2	3.0
